AI-2 QS modul: Vibrio harveyi AI-2 quorum sensing modulators, primary screen, JMH597 strain, luminescence/OD600 ratio. AID 2094, 2009. activity change, % at 7.5 µM. 300,000 compounds, 0.4% hits. Vibrio harveyi JMH597 AI-2 luminescence/OD600 ratio, 9 h; active compounds read low; strain lacks LuxN and CqsS sensors; 0 = neutral-control median; in the data active = activity change below about -75%, passing the limit was not always enough;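 also: luminescence divided by OD600 gain over 9 h not by final OD600 alone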
KCNQ1 inh: inhibitors of human KCNQ1 channel, primary screen, cell-based, thallium flux, high-throughput | Potassium voltage-gated channel subfamily KQT member 1 (Homo sapiens), P51787 | CHO-K1 KCNQ1, FluxOR thallium flux fluorescence; active compounds read high | B-score at 10 µM | 310,000 compounds, 1.3% hits;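 active = compounds whose thallium flux B-score, printed positive for inhibition, exceeds three library SD while starting fluorescence stays within three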;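 also: channel opened by potassium depolarization with thallium stimulus after 20 min compound exposure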
SUMO Mot1 rescue: yeast Mot1-301 growth rescue at high temperature, primary screen, SUMOylation pathway inhibitor project, S. cerevisiae, ATP luminescence, 38.5C; growth rescue, % at 18.8 µM; 320,000 compounds, 1% hits; S. cerevisiae Mot1-301 growth rescue; percent above DMSO median, 100 means doubled; AID 2716, 2010;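 active = every valid replicate shows activation above 250% relative to neutral control wells; inactive = the rest, any valid replicate at or below 250%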
Cl transport mod: KCC2 cotransporter modulators, thallium flux, primary screen, cell-based, HEK293 KCC2, FluoZin-2 fluorescence, MLSMR; Solute carrier family 12 member 5 (Homo sapiens), Q9H2X9; KCC2 cells, thallium flux FluoZin-2 fluorescence; B-score of Tl+ flux slope (higher = more flux/activation; lower = inhibition) at 10 µM; 190,000 compounds, 2.2% hits; AID 1456, 2008;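 active = thallium flux slope and its plate-corrected score both differing from the plate sample mean at a set confidence after two filtering rounds, in either direction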;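 also: slope of fluorescence scaled to starting intensity during 10 to 20 s after thallium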
KCNQ1 act: potentiators or activators of KCNQ1 channel, primary screen, cell-based, thallium flux, high-throughput. B-score at 10 µM. AID 2648, 2010. 310,000 compounds, 0.35% hits. CHO-K1 KCNQ1, thallium flux FluxOR fluorescence; active compounds read high;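 active = fluorescence ratio B-score, a plate-corrected score, at least three library SD, with initial intensity B-score within 5 SD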
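assay system = KCNQ1-transfected CHO-K1 cells | medium = assay buffer with matched DMSO | probe or stimulus = depolarizing K+/Tl+ stimulus, K2SO4 and Tl2SO4 each 12.5 mM in 5x stock | dosing = single dose | incubation = dye 90 min, compound 20 min, room temperature | detection = kinetic FluxOR fluorescence, 10 s baseline plus 110 s post-stimulus | evaluation = ratio B score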
hERG protect: hERG rescue from dofetilide block, primary screen, cell-based, CHO-hERG, FluxOR thallium flux, dofetilide IC70. AID 1511, 2009. 310,000 compounds, 0.51% hits. dofetilide IC70 present. activation (rescue from dofetilide block), less the hit threshold, % at 10 µM;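 active = activation above the mean of controls blocked by dofetilide plus 5 SD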;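 also: thallium influx through hERG after potassium depolarization seen as dye fluorescence rise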
Target sequence (Q12809 whole entry, looked up): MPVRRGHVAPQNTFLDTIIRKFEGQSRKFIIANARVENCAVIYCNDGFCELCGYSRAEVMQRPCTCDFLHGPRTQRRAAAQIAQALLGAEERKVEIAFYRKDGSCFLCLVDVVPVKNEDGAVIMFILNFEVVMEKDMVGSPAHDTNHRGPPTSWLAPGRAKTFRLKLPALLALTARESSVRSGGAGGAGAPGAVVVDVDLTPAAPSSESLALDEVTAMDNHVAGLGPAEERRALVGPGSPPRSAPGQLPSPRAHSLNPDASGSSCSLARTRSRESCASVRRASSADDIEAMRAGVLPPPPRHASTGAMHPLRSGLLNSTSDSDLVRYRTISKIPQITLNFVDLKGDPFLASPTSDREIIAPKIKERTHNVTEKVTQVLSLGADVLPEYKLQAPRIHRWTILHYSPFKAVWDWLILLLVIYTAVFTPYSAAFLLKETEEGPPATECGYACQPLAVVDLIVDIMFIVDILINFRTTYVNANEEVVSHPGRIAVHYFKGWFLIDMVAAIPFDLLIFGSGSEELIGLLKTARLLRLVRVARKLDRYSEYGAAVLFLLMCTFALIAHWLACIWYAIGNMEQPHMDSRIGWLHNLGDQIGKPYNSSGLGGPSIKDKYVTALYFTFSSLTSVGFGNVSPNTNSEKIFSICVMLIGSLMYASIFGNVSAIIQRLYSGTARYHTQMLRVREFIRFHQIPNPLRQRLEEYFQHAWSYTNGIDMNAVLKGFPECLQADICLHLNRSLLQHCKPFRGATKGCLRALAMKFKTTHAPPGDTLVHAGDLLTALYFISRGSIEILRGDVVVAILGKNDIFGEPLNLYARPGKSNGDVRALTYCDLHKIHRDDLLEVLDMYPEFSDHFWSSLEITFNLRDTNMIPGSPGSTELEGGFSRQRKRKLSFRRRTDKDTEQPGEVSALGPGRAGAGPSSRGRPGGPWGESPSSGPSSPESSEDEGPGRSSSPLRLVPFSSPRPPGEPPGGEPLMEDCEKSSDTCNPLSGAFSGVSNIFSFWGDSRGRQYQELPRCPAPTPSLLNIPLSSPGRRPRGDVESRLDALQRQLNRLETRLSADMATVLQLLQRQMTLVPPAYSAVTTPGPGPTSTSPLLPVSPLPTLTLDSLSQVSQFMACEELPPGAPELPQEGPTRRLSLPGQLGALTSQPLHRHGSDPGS
Of the large screens only hits and unclear results are named; the others gave an inactive call; ! = not active in a repeat. Sampled rows, rich in hits. Any-hit rate of the full collection: about 4.2%.

CSc1ccc(C(=O)C2CCCN(C(=O)c3cc4cc(F)ccc4[nH]3)C2)cc1 (stereo not drawn)	SUMO Mot1 rescue 447
O=C(NCC(c1ccco1)N1CCc2ccccc2C1)C(=O)Nc1ccc(F)cc1F (stereo not drawn)	none (no result: Cl transport mod)
COc1ccc(C(=O)NCCc2c[nH]c3ccccc23)cc1OC	none (no result: AI-2 QS modul, Cl transport mod)
Cc1noc(C)c1NC(=O)N(C)C[C@H]1Oc2ccc(NC(=O)Nc3ccc4c(c3)OCO4)cc2C(=O)N([C@H](C)CO)C[C@@H]1C	none (no result: AI-2 QS modul, KCNQ1 inh, Cl transport mod, KCNQ1 act, hERG protect)
COc1ccc(/C=C/c2ccncc2)cc1	none
COc1ccc([N+](=O)[O-])cc1NC(=O)c1cn(-c2ccc(C)c(C)c2)c(=O)c2ccccc12	none
CN1CCC(OC(=O)C23CCC(C)(C(=O)O2)C3(C)C)CC1 (stereo not drawn)	none
CCN(CC)S(=O)(=O)c1ccc(N2CCN(CCOc3ccc(OC)cc3)CC2)nc1	none (no result: Cl transport mod)
Clc1ccc(NCc2ccsc2)cc1	SUMO Mot1 rescue 408 (no result: Cl transport mod)
CCCc1nnc(NS(=O)(=O)c2ccc(OC)cc2)s1	SUMO Mot1 rescue 774
CCCc1c(C(=O)NNc2cccc(Cl)c2)cnn1-c1ccccc1	SUMO Mot1 rescue 478
Cc1nn(C)c(C)c1CNC(=O)Nc1ccc2c(c1)OCO2	hERG protect 7.4 (no result: SUMO Mot1 rescue)
O=[N+]([O-])c1ccc(O)c(/C=N/NC(=S)Nc2ccc(Cl)cc2Cl)c1	Cl transport mod 9.2
CCN(C(=O)COC(=O)c1cc(S(=O)(=O)N(C)C)ccc1Cl)C1CCS(=O)(=O)C1 (stereo not drawn)	none (no result: Cl transport mod)
CN1C(=O)/C(=N\OC(=O)c2cccc3ccccc23)c2ccccc21	KCNQ1 act 18, hERG protect 11
O=C(Nc1ccccc1F)C1COc2ccccc2O1 (stereo not drawn)	none (no result: Cl transport mod)
Cc1ccn(CC(=O)N2CCCC(C(=O)c3cccc4ccccc34)C2)n1 (stereo not drawn)	none
COc1ccc(N(CC(=O)N/N=C(\C)c2ccc(OC)c(OC)c2)S(=O)(=O)c2ccccc2)cc1	none (no result: Cl transport mod)
Cc1nn(C)cc1/C=C/C(=O)c1ccc(O)cc1	hERG protect 6.2
COc1ccc(/C(C)=N/NC(=O)C(NC(=O)c2ccccc2)c2n[nH]c(=O)c3ccccc23)c(OC)c1 (stereo not drawn)	none
CCOC(=O)N1CCN(C(=O)c2ccc3c(=O)n(Cc4ccc(OC)cc4)c(=S)[nH]c3c2)CC1	none (no result: AI-2 QS modul, KCNQ1 inh, Cl transport mod, KCNQ1 act, hERG protect)
CCOC(=O)/C(C#N)=C/c1cc2ccccc2nc1N1CCCCC1	KCNQ1 inh 12
Cc1cccc(C)c1OCC1CNC(=O)O1 (stereo not drawn)	hERG protect 6.5 (no result: AI-2 QS modul, Cl transport mod)
CCn1cc(C(=O)O)c(=O)c2cc(F)c(N/N=C/c3ccccc3[N+](=O)[O-])cc21	SUMO Mot1 rescue 668.8
CCOC(=O)c1c(-c2ccc(C)o2)csc1NC(=S)NC(=O)c1cccs1	Cl transport mod 6.3
CC(=O)Nc1ccc(S[C@@H](CCN2CC[C@H](C(C)(C)C)CCC2=O)c2ccccc2)cc1	none (no result: AI-2 QS modul, KCNQ1 inh, Cl transport mod, KCNQ1 act, hERG protect)
CC(C)(C)OC(=O)NCCc1nnc(S(=O)(=O)Cc2ccc(Cl)cc2Cl)o1	AI-2 QS modul -89 (no result: Cl transport mod)
Cc1c(O)ccc2c(CN3CCN(Cc4ccccc4)CC3)cc(=O)oc12	none (no result: Cl transport mod)
COc1ccc(C(=O)NNC(=O)c2ccc(F)c(S(=O)(=O)N3CCOCC3)c2)cc1	none (no result: AI-2 QS modul, KCNQ1 inh, Cl transport mod, KCNQ1 act, hERG protect)
CCOC(=O)c1cc(-c2ccc(C)o2)nn1CCC#N	SUMO Mot1 rescue 347
C=CCNC(=S)NNc1nc2c(c(=O)[nH]1)C1(CCCCC1)Cc1ccccc1-2	KCNQ1 inh 8
O=C(NC(=S)Nc1ccc(S(=O)(=O)N2CCCCC2)cc1)c1cccs1	SUMO Mot1 rescue 334
O=C(Cc1ccc(Cl)c(Cl)c1)Nc1ccc2[nH]c(=O)[nH]c2c1	none
CCOC(=O)C(Cc1ccccc1)NC(=O)CCCC(=O)c1ccccc1 (stereo not drawn)	KCNQ1 inh 8 (no result: Cl transport mod)
C[C@@]12C(=O)Nc3ccc(F)cc3C(=O)N1[C@H]1c3cc(Br)ccc3OC[C@@H]1[C@@H]2c1ccccc1	SUMO Mot1 rescue 349 (no result: AI-2 QS modul, KCNQ1 inh, Cl transport mod, KCNQ1 act, hERG protect)
Cn1c(CNC(=O)c2ccco2)nnc1SCCOc1ccccc1	none (no result: SUMO Mot1 rescue, Cl transport mod)
CCn1c(=O)n(CCOC)c(=O)c2c3c(sc21)CCCC3	none
COc1ccccc1NS(=O)(=O)c1ccc(OC)c(OC)c1	none
CC1Oc2ccccc2N(CC(=O)N2CCCCCC2)C1=O (stereo not drawn)	KCNQ1 act 22 (no result: Cl transport mod)
CC(=NCc1ccco1)c1c(C)[nH]n(-c2nc3ccccc3s2)c1=O	SUMO Mot1 rescue 353
Cc1cc(C(N)=O)nn1-c1c(Cl)cc(Cl)cc1Cl	none
c1cncc(-c2nnc(-c3ccco3)o2)c1	hERG protect 6.3
CCCn1c(=O)c2[nH]c(-c3ccc(OCC(=O)Nc4ccc(C#N)cc4)cc3)nc2n(CCC)c1=O	none (no result: AI-2 QS modul, KCNQ1 inh, Cl transport mod, KCNQ1 act, hERG protect)
COc1ccc(-c2nnc(NC(=O)c3ccc(S(=O)(=O)N4CCCc5ccccc54)cc3)o2)cc1	Cl transport mod 12
O=C(CN1C(=O)NC2(CCCCC2)C1=O)N1CCN(S(=O)(=O)c2ccccc2)CC1	none
COc1ccc(/C=C2\Oc3cc(OCC(=O)N4CCC[C@H]4CO)ccc3C2=O)c(OC)c1	none (no result: Cl transport mod)
CCN(CC)CCCN(Cc1cc2cc3c(cc2[nH]c1=O)OCO3)C(=S)NCCCN(C)C	SUMO Mot1 rescue 880 (no result: Cl transport mod)
Fc1ccccc1CSc1ccc(-c2ccco2)nn1	none
COc1ccc(S(=O)(=O)Nc2ccccc2)cc1	none (no result: Cl transport mod)
CC(=O)Nc1ccc(NC(=O)CSc2ccc3nnc(-c4cccnc4)n3n2)cc1	none (no result: Cl transport mod)
Cc1ncc(CO)c(/C=N/NC(=S)Nc2ccc(Cl)c(Cl)c2)c1O	AI-2 QS modul -210, KCNQ1 inh 11
CC1=Nc2ccccc2N=C(NC(=O)c2ccccc2)C1c1ccc(Cl)cc1 (stereo not drawn)	KCNQ1 inh 12
Cc1nnc(N/N=C/c2cc([N+](=O)[O-])c(N3CCC(C)CC3)cc2N2CCC(C)CC2)n1N	KCNQ1 inh 10
Cc1ccc(NC(=S)Nc2ccc(OC(F)F)c(Cl)c2)cc1Cl	none
O=C(NC12CC3CC(CC(C3)C1)C2)N(Cc1ccccc1)Cc1ccncc1	KCNQ1 inh 6
Cc1cc(C)cc(NC(=S)Nc2ccc(Cl)c(Cl)c2)c1	KCNQ1 inh 12
O=C(Nc1cccc([N+](=O)[O-])c1)NC1CCS(=O)(=O)C1 (stereo not drawn)	KCNQ1 inh 10 (no result: Cl transport mod)
NC(=O)COC(=O)c1sc2ccccc2c1Cl	SUMO Mot1 rescue 545

Bioassay records from PubChem BioAssay.
